The source made the active and inactive calls. The calls are words filed in the database; no cut-off is given here.
Each compound was assayed against Human immunodeficiency virus type 1 reverse transcriptase (Human immunodeficiency virus 1, UniProt Q72547) (assay: Inhibition of HIV1 reverse transcriptase by ELISA).
Method in brief: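 HIV-1 reverse transcriptase activity measured with a poly(rA)/oligo(dT)15 homopolymer template and read by HIV antigen-detection ELISA.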
For `O=c1[nH]c(SCCc2ccccc2)nc(Cc2ccccc2)c1Br`, the IC50 was 13.9 µM.
With `O=c1[nH]c(SCc2ccc3ccccc3c2)nc(Cc2ccccc2)c1I` the IC50 was 2.04 µM.
With `CC(Sc1nc(Cc2ccccc2)cc(=O)[nH]1)c1ccccc1` (centres undefined) the IC50 was over 100 µM.
For `CCOCSc1nc(Cc2ccccc2)cc(=O)[nH]1`, the IC50 was over 100 µM.
`COc1cccc(CSc2nc(Cc3ccccc3)c(I)c(=O)[nH]2)c1` was tested, and the IC50 was 8.29 µM.
`O=c1cc(Cc2ccccc2)nc(SCCCc2ccccc2)[nH]1` was tested, and the IC50 was 8.17 µM.
`Cc1c(Cc2ccccc2)nc(SCCc2ccccc2)[nH]c1=O` was tested, and the IC50 was 59.6 µM.
Compound `COc1cccc(CSc2nc(Cc3ccccc3)cc(=O)[nH]2)c1` has an IC50 of 90.8 µM.
Compound `O=c1cc(Cc2ccccc2)nc(SCCc2ccccc2)[nH]1` has an IC50 of 17.4 µM.
`Cc1ccccc1CSc1nc(Cc2ccccc2)cc(=O)[nH]1` gave an IC50 of 47.7 µM.
`C=CCSc1nc(Cc2ccccc2)cc(=O)[nH]1` was tested, and the IC50 was over 100 µM.
In the case of `Cc1c(Cc2ccccc2)nc(SCOCc2ccccc2)[nH]c1=O`, the IC50 is reported as 19 µM.
`Cc1c(Cc2ccccc2)nc(SC(C)c2ccccc2)[nH]c1=O` (centres undefined) was tested, and the IC50 was over 100 µM.
Work on `O=c1[nH]c(SCCc2ccccc2)nc(Cc2ccccc2)c1I` yielded an IC50 of 2.4 µM.
In the case of `CC(C)(C)c1ccc(CSc2nc(Cc3ccccc3)c(I)c(=O)[nH]2)cc1`, the IC50 is reported as 5.62 µM.
`COc1cccc(CSc2nc(Cc3ccccc3)c(C)c(=O)[nH]2)c1` gave an IC50 of 48.7 µM.
`Cc1ccccc1CSc1nc(Cc2ccccc2)c(C)c(=O)[nH]1` showed an IC50 of over 100 µM.
`Cc1ccccc1CSc1nc(Cc2ccccc2)c(I)c(=O)[nH]1` showed an IC50 of 4.16 µM.
`CCOCn1c(Cc2ccccc2)c(C(C)C)c(=O)[nH]c1=O` [EMIVIRINE] was tested, and the IC50 was 0.15 µM.
`Cc1cccc(CSc2nc(Cc3ccccc3)c(Br)c(=O)[nH]2)c1` showed an IC50 of 26.7 µM.
Work on `O=c1[nH]c(SCCCc2ccccc2)nc(Cc2ccccc2)c1I` yielded an IC50 of 0.18 µM.
`O=c1[nH]c(SCc2ccccc2)nc(Cc2ccccc2)c1I` was tested, and the IC50 was 10.1 µM.
With `Cc1ccccc1CSc1nc(Cc2ccccc2)c(Br)c(=O)[nH]1` the IC50 was 24.9 µM.
`Cc1cccc(CSc2nc(Cc3ccccc3)c(I)c(=O)[nH]2)c1` gave an IC50 of 3.03 µM.
`O=c1[nH]c(SCc2ccc3ccccc3c2)nc(Cc2ccccc2)c1Br` showed an IC50 of 12.3 µM.
`CCOCSc1nc(Cc2ccccc2)c(C)c(=O)[nH]1` gave an IC50 of 51.7 µM.
`O=c1cc(Cc2ccccc2)nc(SCOCc2ccccc2)[nH]1` was tested, and the IC50 was 12.1 µM.
For `Cc1c(Cc2ccccc2)nc(SCCCc2ccccc2)[nH]c1=O`, the IC50 was 2.93 µM.
In the case of `Cc1cccc(CSc2nc(Cc3ccccc3)cc(=O)[nH]2)c1`, the IC50 is reported as 91.1 µM.

The compounds below were run against Human immunodeficiency virus type 1 reverse transcriptase (Human immunodeficiency virus 1) (UniProt Q72547) (assay: Inhibition of HIV1 reverse transcriptase up to 100 uM by ELISA).
Method in brief: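 RT assay on a poly(rA)/oligo(dT)15 homopolymer template with HIV antigen-detection ELISA read-out. Compounds were tested for loss of RT activity at concentrations up to 100 µM. Values are means of three separate experiments, with triplicate variation under 15%.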
For `C=CCSc1nc(Cc2ccccc2)c(C)c(=O)[nH]1`, the inhibition was “inactive”.
In the case of `O=c1cc(Cc2ccccc2)nc(SCc2ccccc2)[nH]1`, the inhibition is reported as “inactive”.
In the case of `Cc1cccc(CSc2nc(Cc3ccccc3)c(C)c(=O)[nH]2)c1`, the inhibition is reported as “inactive”.
`Cc1c(Cc2ccccc2)nc(SCc2ccc(C(C)(C)C)cc2)[nH]c1=O` was tested, and the inhibition was “inactive”.
`O=c1cc(Cc2ccccc2)nc(SCc2ccc3ccccc3c2)[nH]1` was tested, and the inhibition was “inactive”.
`CC(C)(C)c1ccc(CSc2nc(Cc3ccccc3)cc(=O)[nH]2)cc1` was tested, and the inhibition was “inactive”.
With `Cc1c(Cc2ccccc2)nc(SCc2ccc3ccccc3c2)[nH]c1=O` the inhibition was “inactive”.
For `Cc1c(Cc2ccccc2)nc(SCc2ccccc2)[nH]c1=O`, the inhibition was “inactive”.

What follows are compounds tested against Human immunodeficiency virus type 1 reverse transcriptase (Human immunodeficiency virus 1) (UniProt Q72547) (assay: Ratio of nevirapine IC50 to compound IC50 for HIV1 reverse transcriptase).
`O=c1[nH]c(SCCCc2ccccc2)nc(Cc2ccccc2)c1I` showed a Ratio IC50 of 23.

The compounds below were run against Human immunodeficiency virus type 1 reverse transcriptase (Human immunodeficiency virus 1) (UniProt Q72547) (assay: Ratio of compound IC50 to 5a3 IC50 for HIV1 reverse transcriptase).
`O=c1cc(Cc2ccccc2)nc(SCCCc2ccccc2)[nH]1` was tested, and the Ratio IC50 was 45.
